Drawing on ChEMBL document CHEMBL1275461, “Early bactericidal activity and pharmacokinetics of the diarylquinoline TMC207 in treatment of pulmonary tuberculosis” (Antimicrob Agents Chemother, 2008), this text covers log10CFU/ml, Activity and Time for one compound.

In data set [1] the test system is Mycobacterium tuberculosis. Kind of data set: Bactericidal activity against Mycobacterium tuberculosis in pulmonary tuberculosis patient assessed as reduction in sputum bacterial count at 300 mg/kg, po once daily measured after 7 days. Format: functional. In a few lines:
(§1)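 Hospitalized treatment-naïve smear-positive patients took oral doses once daily, observed, after breakfast. Sputum was pooled over 16 h overnight at baseline, after each of the 7 dosing days, and on the night after the first standard-therapy dose. Sputum was stirred, digested with dithiothreitol for 20 min at room temperature, and diluted 10-fold. Dilutions were plated in quadruplicate on selective 7H11 agar and counted after 3-4 weeks at 37°C at 20-200 colonies. The read-out was change in log10 CFU/ml from baseline, with a count of 0 set to log 0.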

Data set [2] has as its system Mycobacterium tuberculosis. Kind of data set: Bactericidal activity against Mycobacterium tuberculosis in pulmonary tuberculosis patient assessed as reduction in sputum bacterial count at 300 mg/kg, po once daily measured after 4 days. The format is functional. In a few lines:
as §1

Data set [3] has as its system Mycobacterium tuberculosis. Kind of data set: Bactericidal activity against Mycobacterium tuberculosis in pulmonary tuberculosis patient assessed as reduction in sputum bacterial count at 300 […], po once daily measured after 1 day. The format is functional. In a few lines:
as §1

The test system of data set [4] is Homo sapiens. Kind of data set: Toxicity in pulmonary tuberculosis patient assessed as hemoptysis at 300 mg/kg, po once daily. Set-up: dose 300 mg/kg, route oral. As to conditions: in vivo. Format: organism-based.
The subject of data set [5] is Mycobacterium tuberculosis. Kind of data set: Bactericidal activity against Mycobacterium tuberculosis in pulmonary tuberculosis patient assessed as reduction in sputum bacterial count at 300 mg/kg, po once daily measured after 5 days. The format is functional. In a few lines: as §1
The subject of data set [6] is Homo sapiens. Kind of data set: Cardiotoxicity in pulmonary tuberculosis patient assessed as increase in QT interval at 300 mg/kg, po once daily for 7 days. The format is toxicity, organism-based. On the set-up: dose 300 mg/kg, route oral. As to conditions: in vivo, 168 h.
In data set [7] the test system is Mycobacterium tuberculosis. Kind of data set: Bactericidal activity against Mycobacterium tuberculosis in pulmonary tuberculosis patient assessed as reduction in sputum bacterial count at 300 mg/kg, po once daily measured after 6 days. The format is functional. In a few lines: as §1
The subject of data set [8] is Mycobacterium tuberculosis. Nature of the data set: Bactericidal activity against Mycobacterium tuberculosis in pulmonary tuberculosis patient assessed as reduction in sputum bacterial count at 300 […], po once daily measured after 2 days. The format is functional. In a few lines: as §1
The subject of data set [9] is Mycobacterium tuberculosis. Nature of the data set: Bactericidal activity against Mycobacterium tuberculosis in pulmonary tuberculosis patient assessed as reduction in sputum bacterial count at 300 mg/kg, po once daily measured on day 8 after starting standard TB therapy. Format: functional. In a few lines: as §1
Data set [10] concerns Mycobacterium tuberculosis. Nature of the data set: Bactericidal activity against Mycobacterium tuberculosis in pulmonary tuberculosis patient assessed as reduction in sputum bacterial count at 300 […], po once daily measured after 3 days. The format is functional. In a few lines:
as §1

On to `NNC(=O)c1ccncc1` [ISONIAZID], for which the log10CFU/ml in data set [1] is -1.88; in data set [2], -1.32; in [3], -0.43; in data set [5], -1.41; in data set [7], -1.68; in data set [8], -0.57. Further, the log10CFU/ml is recorded as -1.94 in [9] and -1.34 in [10]. In addition, the Activity in the data set on Homo sapiens [4] was 13.3%. Besides, the Time with Homo sapiens [6] came to 20.2 ms.
